Compound activity deposited in PubChem by Johns Hopkins Ion Channel Center.
hERG rescue: compounds protecting human hERG from proarrhythmic drug block; AID 1511; CHO-hERG, FluxOR thallium flux, dofetilide IC70 present; activation (rescue from dofetilide block), less the hit threshold, % at 10 µM; Q12809; 310,000 tested, 0.51% active;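 active = activation above the mean of controls blocked by dofetilide plus 5 SD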;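 note: thallium influx through hERG after potassium depolarization seen as dye fluorescence rise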
Kir21 inh: blocks the mouse Kir2.1 inward-rectifier potassium channel. P35561. HEK293-Kir2.1, FluxOR thallium flux fluorescence; hits give low values. B-score at 10 µM. 310,000 tested, 0.85% active. AID 1672;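 active = fluorescence ratio B-score at or below minus 3 SD of library scores, with starting-brightness B-score within 2 SD, cut at about -4.2 in these data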;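 note: channel flux triggered by added potassium and thallium sulfate stimulus; B-score of peak minus minimum fluorescence over baseline after thallium stimulus; more negative B-score means stronger Kir2.1 block with less thallium influx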
KCNQ1 pot: potentiators or activators of human KCNQ1 potassium channel. P51787. CHO-K1 KCNQ1, thallium flux FluxOR fluorescence; hits give high values. B-score at 10 µM. 310,000 tested, 0.35% active. AID 2648;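 active = fluorescence ratio B-score, a plate-corrected score, at least three library SD, with initial intensity B-score within 5 SD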
Target sequence (P51787 whole entry, looked up): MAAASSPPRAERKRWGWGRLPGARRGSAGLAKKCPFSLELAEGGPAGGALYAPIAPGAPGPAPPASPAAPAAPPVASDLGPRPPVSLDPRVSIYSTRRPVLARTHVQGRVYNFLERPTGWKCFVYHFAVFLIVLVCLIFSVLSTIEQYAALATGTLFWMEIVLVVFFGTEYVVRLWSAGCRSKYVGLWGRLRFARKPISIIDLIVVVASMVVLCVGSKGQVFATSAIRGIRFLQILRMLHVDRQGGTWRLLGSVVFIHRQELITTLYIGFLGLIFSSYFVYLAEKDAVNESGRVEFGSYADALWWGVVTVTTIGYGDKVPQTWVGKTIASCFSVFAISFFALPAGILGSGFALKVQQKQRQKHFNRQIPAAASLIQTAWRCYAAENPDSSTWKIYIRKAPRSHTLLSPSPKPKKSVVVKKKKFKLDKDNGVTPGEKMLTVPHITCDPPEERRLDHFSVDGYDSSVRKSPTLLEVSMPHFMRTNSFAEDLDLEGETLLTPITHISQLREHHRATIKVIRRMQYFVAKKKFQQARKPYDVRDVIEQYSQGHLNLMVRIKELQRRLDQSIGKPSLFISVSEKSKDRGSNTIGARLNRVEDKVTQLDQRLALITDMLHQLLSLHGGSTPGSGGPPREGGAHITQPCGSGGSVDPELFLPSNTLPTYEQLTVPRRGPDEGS
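assay system = KCNQ1-transfected CHO-K1 cells | medium = assay buffer with matched DMSO | probe or stimulus = depolarizing K+/Tl+ stimulus, K2SO4 and Tl2SO4 each 12.5 mM in 5x stock | dosing = single dose | incubation = dye 90 min, compound 20 min, room temperature | detection = kinetic FluxOR fluorescence, 10 s baseline plus 110 s post-stimulus | evaluation = ratio B score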
KCNQ1 inh: human KCNQ1 channel inhibition | 310,000 tested, 1.3% active | CHO-K1 KCNQ1, FluxOR thallium flux fluorescence; hits give high values | B-score at 10 µM | P51787;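 active = compounds whose thallium flux B-score, printed positive for inhibition, exceeds three library SD while starting fluorescence stays within three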;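 note: channel opened by potassium depolarization with thallium stimulus after 20 min compound exposure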
KCNK3 inh: human KCNK3 channel inhibition, primary screen | O14649 | CHO-KCNK3 thallium flux, FluxOR fluorescence; hits give low values | AID 602410 | 340,000 tested, 0.84% active | B-score at 10 µM;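 active = B-score under library mean minus 4 SD, starting fluorescence ratio at most library mean plus 5 SD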;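 note: more negative B-score means stronger inhibition of thallium flux through KCNK3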
KCNK9 block: inhibitors of human KCNK9 two-pore domain potassium channel; 310,000 tested, 1.2% active; HEK293 KCNK9, FluxOR thallium flux fluorescence; hits give low values; AID 488922; B-score at 10 µM; Q9NPC2;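 active = ratio B-score over 3 SD below the library mean, with starting fluorescence within 5 SD of its mean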;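 note: negative B-score means less thallium flux so channel inhibition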
KCNK3 confirm: confirmation of human KCNK3 two-pore domain potassium channel inhibitors | 2,400 tested, 99% active | shares compounds with KCNK3 inh | ratio percent of control, % at 10 µM | CHO-KCNK3 thallium flux, FluxOR fluorescence; 0% buffer, 100% carvedilol maximal block;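 active = ratio percent of control, averaged over triplicates, above buffer control mean plus 5 SD, cut at about 64% in these data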;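 note: ratio is the fluorescence rise from min to max over baseline after thallium stimulus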
KCNK3 uninduced: counter-screen for KCNK3 inhibitors: effect in non-induced cells; shares compounds with KCNK3 inh; non-induced KCNK3 parental cells, FluxOR thallium flux; hits give low values; thallium flux ratio (lower = more inhibition) at 10 µM; 2,400 tested, 40% active; AID 651747;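 active = thallium flux ratio, averaged over three wells, more than 5 SD below the buffer control mean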;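 note: host cells are CHO cells without KCNK3 induction; ratio is peak minus trough fluorescence over baseline then normalized to buffer controls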
Starred values were filed as active, the others as inactive; i = inactive; nt = not tested or not shown. In the library only some 3.7% were active in any assay of this set; here they are far more common.

SMILES | hERG rescue | Kir21 inh | KCNQ1 pot | KCNQ1 inh | KCNK3 inh | KCNK9 block | KCNK3 confirm | KCNK3 uninduced
COc1cccc(NC(=S)N(CCCN2CCC(C)CC2)Cc2cccs2)c1 | -9 | 1.3 | i | i | i | i | nt | nt
N#Cc1ccccc1OCC(=O)NCc1ccccc1CN1CCCC1 | nt | nt | nt | nt | i | nt | nt | nt
COc1ccccc1C(=O)NCCC(=O)N(Cc1ccco1)Cc1cccs1 | -11 | -4.2 | i | i | i | i | nt | nt
O=C(CN1C(=O)COc2ccc(Cl)cc21)NCC1CCCO1 (stereo not drawn) | -7 | -0.85 | i | i | i | i | nt | nt
N/C(=N\OC(=O)c1ccccc1F)c1cccc([N+](=O)[O-])c1 | 0 | 0.81 | i | i | i | i | nt | nt
Cc1cc(F)ccc1S(=O)(=O)NCC(c1ccc2c(c1)OCO2)N1CCOCC1 (stereo not drawn) | -15 | 0.2 | i | i | -11* | i | 70* | i
Cc1cc(/C=N/NC(=O)c2ccccn2)c(C)n1-c1cccc([N+](=O)[O-])c1 | -3 | 0.9 | i | i | -9* | i | 88* | i
CC(=O)c1cccc(OCC(=O)N(C)CC(=O)NCc2ccco2)c1 | nt | nt | nt | nt | i | nt | nt | nt
CS(=O)(=O)c1ccc(-c2sc3cc4c(cc3c2C(=O)NN2CCOCC2)OCO4)cc1 | nt | nt | nt | nt | i | nt | nt | nt
Cc1ccc(CNC(=O)N2CCN(c3ccc(C)cc3)CC2)cc1 | -8 | 0.01 | i | i | i | i | nt | nt
COc1cc2c(cc1OC)C(c1cccs1)N(C(=S)NC(C)C)CC2 (stereo not drawn) | -16 | -1.4 | i | i | -11* | i | 94* | i
CN(C)c1ccc(C=c2c3ccccc3n3c2c2c([n+]3C)CCCC2)cc1 | nt | nt | nt | nt | -13* | nt | 171* | 0.071*
COc1ccc(NS(=O)(=O)c2cccc(C(=O)NN=C(C)c3ccco3)c2)cc1 | nt | nt | nt | nt | i | nt | nt | nt
CSC1=C(C#N)C(CC(C)C)C2=C(CCCC2=O)N1 (stereo not drawn) | -4 | 0.18 | i | i | i | i | nt | nt
Cc1ccc(C(C)NC(=O)c2ccncc2)cc1C (stereo not drawn) | -11 | 0.64 | i | i | i | i | nt | nt
CCS(=O)(=O)N1CCN(S(=O)(=O)c2ccc3c(c2)OCCO3)CC1 | -6 | 1.1 | i | i | i | i | nt | nt
CCC1CCCCN1C(=O)COc1ccc(N(C)S(=O)(=O)c2ccc(C)cc2)cc1 (stereo not drawn) | -16 | -2.6 | i | i | i | i | nt | nt
CC(C)Cn1c(SCc2nc3ccccc3c(=O)[nH]2)nc2ccccc2c1=O | -11 | -0.22 | i | i | -10* | -6.7* | 102* | i
Cc1cc(C)c(NC(=O)/C(=C/c2ccco2)c2ccccc2)c(C)c1 | -3 | -1.4 | i | i | -9* | i | 108* | i
Cc1ccc(C(=O)c2cnc3ccccc3c2-c2ccccc2)cc1 | -5 | -0.37 | i | i | -9.8* | i | 118* | 0.13*
Cc1cccc(OCCOC(=O)c2c(-c3ccccc3)noc2C)c1 | -7 | 2.1 | i | i | -13* | i | 108* | i
CC(C)CC(c1nnnn1Cc1ccco1)N1CCN(c2cccc(Cl)c2)CC1 (stereo not drawn) | -5 | -0.43 | i | i | -10* | i | 126* | i
COc1ccccc1NC(=O)c1ccc(NC(=O)COC(=O)C2CC2C)cc1 (stereo not drawn) | -5 | -0.52 | i | i | i | i | nt | nt
COc1ccc(Cl)cc1NC(=O)N1CCN(c2ccccc2OC)CC1 | -13 | -0.07 | i | i | -11* | i | 82* | i
Nc1c(N(CCCO)C(=O)C2CCCCC2)c(=O)[nH]c(=O)n1Cc1ccccc1 | nt | nt | nt | nt | i | nt | nt | nt
